Data from ChEMBL document CHEMBL4000163, “Pyrazole derived ultra-short antimicrobial peptidomimetics with potent anti-biofilm activity” (Eur J Med Chem, 2017).
≈ marks a conversion by molar mass, not a printed value. Calls of active or inactive are those of the source. The rule behind the calls is not given here.

How the values were obtained:
Pseudomonas aeruginosa [1] = experiment: Antimicrobial activity against Pseudomonas aeruginosa KCTC 1637 incubated for 18 to 20 hrs by broth microdilution assay; format: functional; conditions: read-out: MIC100
Summary of the method: (§1)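 Broth microdilution in 1% peptone. Inoculum was 2 × 10⁶ CFU/mL mixed 1:1 with serial 2-fold peptide dilutions and incubated 18–20 h at 37 °C. Growth was read as absorbance at 600 nm; MIC is the lowest peptide concentration giving 100% growth inhibition.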

[2] = test system: Staphylococcus epidermidis; experiment: Antimicrobial activity against Staphylococcus epidermidis KCTC 1917 incubated for 18 to 20 hrs by broth microdilution assay; format: functional; conditions: read-out: MIC100; summary of the method: as §1
Escherichia coli [3] = experiment: Antimicrobial activity against Escherichia coli KCTC 1682 incubated for 18 to 20 hrs by broth microdilution assay; format: functional; conditions: read-out: MIC100; summary of the method: as §1
Staphylococcus aureus [4] = experiment: Antimicrobial activity against Staphylococcus aureus KCTC 1621 incubated for 18 to 20 hrs by broth microdilution assay; format: functional; conditions: read-out: MIC100; summary of the method: as §1
Pseudomonas aeruginosa [5] = experiment: Antibiofilm activity against multidrug-resistant Pseudomonas aeruginosa CCARM 2095 after 24 hrs by crystal violet staining based method; format: functional; conditions: CCARM 2095, 24 h
Summary of the method: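 MDRPA 2095 (1×10^6 cfu/mL) in MHB with 0.2% glucose, 24 h at 37 °C with or without peptide (2-fold dilutions, 1-64 µg/mL), six wells each. Wells washed with PBS, methanol-fixed, stained with 0.1% crystal violet 5 min, stain resolubilized in 95% ethanol, absorbance at 600 nm.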

[6] = Therapeutic index, ratio of MHC for sheep RBC to MIC for Staphylococcus epidermidis KCTC 1917
Staphylococcus aureus [7] = experiment: Induction of cytoplasmic membrane depolarization in Staphylococcus aureus KCTC 1621 assessed as loss of membrane potential after 1 hr by DiSC3(5) dye based fluorescence assay; format: functional
[8] = Therapeutic index, ratio of MHC for sheep RBC to geometric mean of MICs for four bacterial strains
Escherichia coli [9] = experiment: Induction of inner membrane permeabilisation in Escherichia coli ML-35 assessed as ONPG hydrolysis up to 30 ug/ml by beta-galactosidase enzyme coupled spectrophotometric analysis; format: functional
Summary of the method: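 E. coli ML-35 (constitutive cytoplasmic β-galactosidase, lactose permease-deficient) washed and resuspended to OD600 0.5 in 10 mM sodium phosphate pH 7.4, 100 mM NaCl, with 1.5 mM ONPG. o-Nitrophenol release tracked spectrophotometrically over time after peptide addition at various concentrations.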

[10] = Therapeutic index, ratio of MHC for sheep RBC to MIC for Staphylococcus aureus KCTC 1621
[11] = Therapeutic index, ratio of MHC for sheep RBC to geometric mean of MICs for four bacterial strains; remark: listed apart in the source
Pseudomonas aeruginosa [12] = experiment: Potency index, ratio of melittin MIC100 to compound MIC100 for Pseudomonas aeruginosa KCTC 1637; format: functional
Staphylococcus aureus [13] = experiment: Potency index, ratio of melittin MIC100 to compound MIC100 for Staphylococcus aureus KCTC 1621; format: functional
Pseudomonas aeruginosa [14] = experiment: Potency index, ratio of LL-37 MIC100 to compound MIC100 for Pseudomonas aeruginosa KCTC 1637; format: functional
Staphylococcus aureus [15] = experiment: Potency index, ratio of LL-37 MIC100 to compound MIC100 for Staphylococcus aureus KCTC 1621; format: functional
Enterococcus faecium = experiment: Antibacterial activity against vancomycin-resistant Enterococcus faecium ATCC 51559 after 18 to 20 hrs by broth microdilution assay; format: functional; conditions: read-out: MIC100
Summary of the method: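 Broth microdilution in 1% peptone: bacteria at 2 × 10⁶ CFU/mL mixed 1:1 with serial 2-fold peptide dilutions, 18-20 h at 37 °C; growth read as absorbance at 600 nm. MIC taken as lowest concentration giving 100% growth inhibition.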

Escherichia coli [16] = experiment: Antimicrobial activity against Escherichia coli KCTC 1682 using 4 hrs trypsin incubated compound measured after overnight incubation by radial diffusion assay; format: functional
Summary of the method: (§2)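 Radial diffusion: mid-log cells (2×10^6 CFU/ml in LB) in 0.7% agarose. Peptide stock (10 mg/mL) added to trypsin in PBS (0.2 µg/mL), 4 h at 37 °C, stopped by liquid-nitrogen freezing; 10 µL on paper discs on the plates, overnight at 37 °C. Clearance-zone diameters measured.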

Staphylococcus aureus [17] = experiment: Antimicrobial activity against Staphylococcus aureus KCTC 1621 using 4 hrs trypsin incubated compound measured after overnight incubation by radial diffusion assay; format: functional; summary of the method: as §2
Escherichia coli [18] = experiment: Induction of outer membrane permeabilization in Escherichia coli KCTC 1682 assessed as NPN uptake by spectrofluorophotometric analysis; format: functional
Summary of the method: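 E. coli KCTC 1682 at OD600 0.05 in 5 mM HEPES pH 7.2 with 5 mM KCN; NPN 10 µM final, background fluorescence recorded (ex 350, em 420 nm). Peptide aliquots at various concentrations added and fluorescence followed over time until no further rise.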

| SMILES | MIC (Pseudomonas aeruginosa [1]) [µg/mL] | MIC [2] [µg/mL] | MIC (Escherichia coli [3]) [µg/mL] | MIC (Staphylococcus aureus [4]) [µg/mL] | further results |
| --- | --- | --- | --- | --- | --- |
| N=C(N)NCCC[C@H](NC(=O)c1nn(CCCc2ccccc2)cc1NC(=O)[C@@H](N)CCCNC(=N)N)C(N)=O | > 64 | > 64 | > 64 | 64 (≈ 115 µM) |  |
| N=C(N)NCCC[C@H](NC(=O)c1nn(CCCc2ccccc2)cc1N)C(N)=O | > 64 | > 64 | > 64 | > 64 |  |
| CC[C@H](C)[C@H](NC(=O)[C@H](CCCCN)NC(=O)[C@H](CCC(=O)O)NC(=O)[C@H](CCCCN)NC(=O)[C@H](CO)NC(=O)[C@H](CCCCN)NC(=O)[C@H](CCCNC(=N)N)NC(=O)[C@H](Cc1ccccc1)NC(=O)[C@H](Cc1ccccc1)NC(=O)[C@H](CC(=O)O)NC(=O)CNC(=O)[C@H](CC(C)C)NC(=O)[C@@H](N)CC(C)C)C(=O)NCC(=O)N[C@@H](CCCCN)C(=O)N[C@@H](CCC(=O)O)C(=O)N[C@@H](Cc1ccccc1)C(=O)N[C@@H](CCCCN)C(=O)N[C@@H](CCCNC(=N)N)C(=O)N[C@H](C(=O)N[C@H](C(=O)N[C@@H](CCC(N)=O)C(=O)N[C@@H](CCCNC(=N)N)C(=O)N[C@H](C(=O)N[C@@H](CCCCN)C(=O)N[C@@H](CC(=O)O)C(=O)N[C@@H](Cc1ccccc1)C(=O)N[C@@H](CC(C)C)C(=O)N[C@@H](CCCNC(=N)N)C(=O)N[C@@H](CC(N)=O)C(=O)N[C@@H](CC(C)C)C(=O)N[C@H](C(=O)N1CCC[C@H]1C(=O)N[C@@H](CCCNC(=N)N)C(=O)N[C@H](C(=O)N[C@@H](CCC(=O)O)C(=O)N[C@@H](CO)C(=O)O)[C@@H](C)O)C(C)C)[C@@H](C)CC)C(C)C)[C@@H](C)CC [CATHELICIDIN] | 64 (≈ 14.2 µM) | 32 (≈ 7.12 µM) | 32 (≈ 7.12 µM) | 32 (≈ 7.12 µM) | IC90 (Pseudomonas aeruginosa [5]): 64 µg/mL (≈ 14.2 µM); TI [6]: 25.6; Activity (Staphylococcus aureus [7]): Active; TI [8]: 25.6; Activity (Escherichia coli [9]): Active; TI [10]: 25.6; TI [11]: 25.6 |
| N=C(N)NCCC[C@H](NC(=O)c1nn(CCc2cccc3ccccc23)cc1NC(=O)[C@H](CCCNC(=N)N)NC(=O)c1nn(CCc2cccc3ccccc23)cc1NC(=O)[C@H](CCCNC(=N)N)NC(=O)c1nn(CCc2cccc3ccccc23)cc1N)C(N)=O | > 64 | 64 (≈ 50.2 µM) | > 64 | 8 (≈ 6.27 µM) |  |
| N=C(N)NCCC[C@H](NC(=O)c1nn(CCc2cccc3ccccc23)cc1NC(=O)[C@H](CCCNC(=N)N)NC(=O)c1nn(CCc2cccc3ccccc23)cc1NC(=O)[C@@H](N)CCCNC(=N)N)C(N)=O | 8 (≈ 7.9 µM) | 32 (≈ 31.6 µM) | 32 (≈ 31.6 µM) | 4 (≈ 3.95 µM) |  |
| N=C(N)NCCC[C@H](NC(=O)c1nn(CCc2cccc3ccccc23)cc1N)C(N)=O | > 64 | > 64 | > 64 | > 64 |  |
| CCC(CC)Cn1cc(NC(=O)[C@@H](N)CCCNC(=N)N)c(C(=O)N[C@@H](CCCNC(=N)N)C(N)=O)n1 | > 64 | > 64 | > 64 | > 64 |  |
| N=C(N)NCCC[C@H](NC(=O)c1nn(CCC(c2ccccc2)c2ccccc2)cc1NC(=O)[C@@H](N)CCCNC(=N)N)C(N)=O | 8 (≈ 12.6 µM) | > 64 | > 64 | 8 (≈ 12.6 µM) | Ratio (Pseudomonas aeruginosa [12]): 2 - 4; Ratio (Staphylococcus aureus [13]): 2 - 4; Ratio (Pseudomonas aeruginosa [14]): 4 - 8; Ratio (Staphylococcus aureus [15]): 4 - 8 |
| N=C(N)NCCC[C@@H]1NC(=O)c2nn(CCC(c3ccccc3)c3ccccc3)cc2NC(=O)CSCC(C(N)=O)NC(=O)[C@H](CCCNC(=N)N)NC(=O)c2nn(CCC(c3ccccc3)c3ccccc3)cc2NC1=O (some centres not stated) | > 64 | 64 (≈ 59.3 µM) | > 64 | 16 (≈ 14.8 µM) |  |
| CC[C@H](C)[C@H](NC(=O)CN)C(=O)NCC(=O)N[C@@H](C)C(=O)N[C@H](C(=O)N[C@@H](CC(C)C)C(=O)N[C@@H](CCCCN)C(=O)N[C@H](C(=O)N[C@@H](CC(C)C)C(=O)N[C@H](C(=O)N[C@H](C(=O)NCC(=O)N[C@@H](CC(C)C)C(=O)N1CCC[C@H]1C(=O)N[C@@H](C)C(=O)N[C@@H](CC(C)C)C(=O)N[C@H](C(=O)N[C@@H](CO)C(=O)N[C@@H](Cc1c[nH]c2ccccc12)C(=O)N[C@H](C(=O)N[C@@H](CCCCN)C(=O)N[C@@H](CCCNC(=N)N)C(=O)N[C@@H](CCCCN)C(=O)N[C@@H](CCCNC(=N)N)C(=O)N[C@@H](CCC(N)=O)C(=O)N[C@@H](CCC(N)=O)C(N)=O)[C@@H](C)CC)[C@@H](C)CC)[C@@H](C)O)[C@@H](C)O)C(C)C)C(C)C [MELITTIN] |  |  |  |  | TI [6]: 0.5; Activity (Staphylococcus aureus [7]): Active; TI [8]: 0.5; MIC (Enterococcus faecium): 16 µg/mL (≈ 5.62 µM); Activity (Escherichia coli [9]): Active; Activity (Escherichia coli [16]): inactive; Activity (Staphylococcus aureus [17]): inactive; TI [10]: 0.5; Activity (Escherichia coli [18]): Dose-dependent effect; TI [11]: 0.5 |
| N=C(N)NCCC[C@H](NC(=O)c1nn(CCC(c2ccccc2)c2ccccc2)cc1NC(=O)[C@H](CCCNC(=N)N)NC(=O)c1nn(CCC(c2ccccc2)c2ccccc2)cc1N)C(N)=O | 32 (≈ 34.2 µM) | 32 (≈ 34.2 µM) | 32 (≈ 34.2 µM) | 8 (≈ 8.55 µM) |  |
| N=C(N)NCCC[C@H](NC(=O)c1nn(CCC(c2ccccc2)c2ccccc2)cc1NC(=O)[C@H](CCCNC(=N)N)NC(=O)c1nn(CCC(c2ccccc2)c2ccccc2)cc1NC(=O)[C@H](CCCNC(=N)N)NC(=O)c1nn(CCC(c2ccccc2)c2ccccc2)cc1N)C(N)=O | > 64 | 64 (≈ 45.9 µM) | 64 (≈ 45.9 µM) | 32 (≈ 22.9 µM) |  |
| N=C(N)NCCC[C@H](NC(=O)c1nn(CCc2cccc3ccccc23)cc1NC(=O)[C@@H](N)CCCNC(=N)N)C(N)=O | > 64 | > 64 | > 64 | 32 (≈ 54 µM) |  |
| N=C(N)NCCC[C@H](NC(=O)c1nn(CCC(c2ccccc2)c2ccccc2)cc1N)C(N)=O | 32 (≈ 67.1 µM) | > 64 | > 64 | > 64 |  |
| CCC(CC)Cn1cc(N)c(C(=O)N[C@@H](CCCNC(=N)N)C(N)=O)n1 | > 64 | > 64 | > 64 | > 64 |  |
